In ChEMBL document CHEMBL1132294, “Derivatives of the new ring system indolo[1,2-c]benzo[1,2,3]triazine with potent antitumor and antimicrobial activity” (J Med Chem, 1999):
Values after ≈ are worked out from the molar mass of the structure shown.

What was measured:
Staphylococcus = assay: Antibacterial activity was evaluated against staphylococcus; format: functional
In short: (§1)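 Recent clinical isolates grown in nutrient broth, pH 7.2, inoculum 10³ bacterial cells/tube, with serial compound dilutions. […] Mean of at least three separate experiments.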

CCRF-SB = assay: Antitumor activity was evaluated against leukemia cell line CCRF-SB(human acute B lymphoblastic leukemia).; format: functional, cell-based
In short: (§2)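 Exponentially growing leukemia/lymphoma cells resuspended at 1×10⁵ cells/mL in RPMI with serial drug dilutions. Viability by MTT after 4 days at 37 °C. Concentration giving 50% growth inhibition versus untreated controls found by linear regression. Mean of at least three experiments.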

ACHN = assay: Antitumor activity was evaluated against human renal adenocarcinoma cell line ACHN.; format: functional, cell-based
In short: (§3)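 Solid-tumour and KB lines: exponentially growing cells seeded at 5×10⁴ cells/mL, allowed to adhere 16 h, then serial drug dilutions added. Viability by MTT after 4 days. Growth expressed as % of untreated controls, 50% inhibitory concentration by linear regression. Untreated cells undergo at least three rounds of multiplication.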

Mycobacterium = assay: Antibacterial activity was evaluated against MAC (Mycobacterium Avium Complex ); format: functional
In short: (§4)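 Mycobacterial suspension (turbidity of 1 McFarland standard, 10⁸ CFU/mL) added to Middlebrook 7H9 with 0.5% glycerol, 10% OADC and serial compound dilutions. Incubated at 37 °C, 1 day for M. smegmatis and M. fortuitum, 9 days for MAC. Viable mycobacteria counted by MTT. MIC given as mean of at least three separate experiments.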

HeLa = assay: Antitumor activity was evaluated against human cervix carcinoma cell line HeLa.; format: functional, cell-based; in short: as §3
[1] = tested on: Mycobacterium tuberculosis; assay: Antibacterial activity was evaluated against Mycobacterium tuberculosis (ATCC); format: functional
In short: (§5)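 Broth microdilution in Middlebrook 7H9 with 0.5% glycerol and 10% OADC, containing serial concentrations of compound (diluted in medium from a DMSO solution). Plates were incubated 9 days at 37 °C, and viable bacteria were read by MTT. MIC is the mean of at least three separate experiments.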

IMR-32 = assay: Antitumor activity was evaluated against human neuroblastoma cell line IMR-32.; format: functional, cell-based; in short: as §3
WIL2-NS = assay: Antitumor activity was evaluated against lymphoma cell line Wil2-NS (human splenic B lymphoblastoid cells).; format: functional, cell-based; in short: as §2
L1210 = assay: Antitumor activity was evaluated against leukemia cell line L1210 (mouse leukemia).; format: functional, cell-based; in short: as §2
[2] = tested on: Mycobacterium tuberculosis; assay: Antibacterial activity was evaluated against Mycobacterium tuberculosis (clinical isolate 1104); format: functional; in short: as §5
CHO-K1 = assay: Antitumor activity was evaluated against Chinese hamster ovary carcinoma cell line CHO-K1.; format: functional, cell-based; conditions: Cricetulus griseus; in short: as §3
Trichophyton benhamiae = assay: Antimycotic activity against Trichophyton mentagrophytes was evaluated. MIC was defined as compound concentration at which no macroscopic signs of fungal growth were detected.; format: functional, Arthroderma benhamiae
In short: (§6)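 Yeast inocula from 30 h Sabouraud dextrose broth cultures at 37 °C, diluted to 5×10³ cells/mL. Dermatophyte inocula from 5-day cultures, homogenized and diluted to 0.05 OD₅₉₀/mL. Inocula added to medium with serial dilutions, incubated at 37 °C, read visually at 2 days (yeast) or 3 days (dermatophytes). Mean of at least three experiments.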

5637 = assay: Antitumor activity was evaluated against human bladder carcinoma cell line 5637.; format: functional, cell-based; in short: as §3
Salmonella = assay: Antibacterial activity was evaluated against salmonella.; format: functional; in short: as §1
CCRF-CEM = assay: Antitumor activity was evaluated against leukemia cell line CCRF-CEM(human acute T lymphoblastic leukemia).; format: functional, cell-based
In short: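 Exponentially growing leukemia/lymphoma cells resuspended at 1×10⁵ cells/mL in RPMI with serial drug dilutions. Viability by MTT after 4 days at 37 °C. Mean of at least three experiments.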

MOLT-4 = assay: Antitumor activity was evaluated against leukemia cell line MOLT-4(human acute T lymphoblastic leukemia); format: functional, cell-based; in short: as §2
[3] = tested on: Mycolicibacterium smegmatis; assay: Antibacterial activity was evaluated against Mycobacterium smegmatis; format: functional; in short: as §4
Shigella = assay: Antibacterial activity was evaluated against shigella.; format: functional; in short: as §1
Candida parapsilosis [4] = assay: Antimycotic activity against Candida parapsilosis was evaluated as compound concentration at which no macroscopic signs of fungal growth were detected; format: functional; conditions: Lodderomyces parapsilosis; in short: as §6
Candida albicans = assay: Antimycotic activity against Candida albicans was evaluated as minimum inhibitory concentration of compound at which no macroscopic signs of fungal growth were detected; format: functional; in short: as §6
Cryptococcus neoformans = assay: Antimycotic activity against Cryptococcus neoformans was evaluated. MIC was defined as compound concentration at which no macroscopic signs of fungal growth were detected.; format: functional; in short: as §6
[5] = tested on: Mycolicibacterium fortuitum; assay: Antibacterial activity was evaluated against Mycobacterium fortuitum.; format: functional; in short: as §4
Candida tropicalis = assay: Antimycotic activity against Candida paratropicalis was evaluated. MIC was defined as compound concentration at which no macroscopic signs of fungal growth were detected.; format: functional; in short: as §6
Streptococcus = assay: Antibacterial activity was evaluated against streptococcus.; format: functional; in short: as §1
MT4 = assay: Antitumor activity was evaluated against leukemia cell line MT-4(human CD4+ T cells expressing the TAT gene of HTLV-1).; format: functional, cell-based; in short: as §2
HT-29 = assay: Antitumor activity was evaluated against human colon adenocarcinoma cell line HT-29.; format: functional, cell-based; in short: as §3
Aspergillus fumigatus = assay: Antimycotic activity against Aspergillus fumigatus was evaluated as compound minimum inhibitory concentration at which no macroscopic signs of fungal growth were detected.; format: functional
KB [6] = assay: Antiproliferative activity against drug-resistant tumor cell line KBMDR.; format: functional, cell-based; conditions: Homo sapiens; in short: as §3
KB [7] = assay: Antiproliferative activity against drug-resistant tumor cell line KBwt.; format: functional, cell-based; conditions: Homo sapiens; in short: as §3
KB [8] = assay: Antiproliferative activity against drug-resistant tumor cell line KBCamp.; format: functional, cell-based; conditions: Homo sapiens; in short: as §3
KB [9] = assay: Antiproliferative activity against drug-resistant tumor cell line KB7D.; format: functional, cell-based; conditions: Homo sapiens; in short: as §3
KB [10] = assay: Antiproliferative activity against drug-resistant tumor cell line KBV20C.; format: functional, cell-based; conditions: Homo sapiens; in short: as §3
Candida parapsilosis [11] = assay: Antimycotic activity against Candida parapsilosis was evaluated. MIC was defined as compound concentration at which no macroscopic signs of fungal growth were detected.; format: functional; conditions: Lodderomyces parapsilosis; in short: as §6
Homo sapiens [12] = species on record: Homo sapiens; assay: In vitro Antiproliferative activity against peripheral blood lymphocytes (PBL) by treating PBL with compound for 3 days, then stimulating with PHA and then resuspending in compound free medium.; format: functional; conditions: 72 h
In short: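 Resting donor PBL held at 1×10⁶ cells/mL and treated with compound for up to 3 days, then washed. Stimulated with PHA for 24 h, diluted to 1×10⁵ cells/mL in drug-free medium with PHA and IL-2. Viability read after 6 days at 37 °C. Mean ±SD of three experiments.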

Homo sapiens [13] = species on record: Homo sapiens; assay: In vitro Antiproliferative activity against peripheral blood lymphocytes (PBL) after stimulating PBL with PHA and then resuspending in IL-2-containing medium in the presence of compound.; format: functional
In short: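 PBL from HIV-negative donors, isolated on Ficoll-Hypaque and rested overnight. Stimulated with PHA 2.5 μg/mL for 24 h, diluted to 1×10⁵ cells/mL in medium with PHA, IL-2 50 U/mL and compound. Viable cells counted after 6 days. Mean ±SD of three experiments.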

Lymphoblastoid cell = assay: Cytotoxicity was evaluated against lymphoblastoid cell line.; format: functional; conditions: Homo sapiens

Structure (SMILES) | MIC (Staphylococcus) | IC50 (CCRF-SB) | IC50 (ACHN) | IC50 (HeLa) | IC50 (IMR-32) | IC50 (WIL2-NS) | IC50 (L1210) | IC50 (CHO-K1) | MIC (Trichophyton benhamiae) | IC50 5637 | MIC (Salmonella) | IC50 (CCRF-CEM) | IC50 (MOLT-4) | MIC (Shigella) | MIC (Candida albicans) | MIC (Cryptococcus neoformans) | MIC (Candida tropicalis) | IC50 (MT4) | IC50 (HT-29) | MIC (Aspergillus fumigatus) | other results
COc1ccc2c(c1)c(N=O)c1c3ccccc3nnn21 | 0.2 µM (≈ 0.0557 µg/mL) | 5000 nM | 14000 nM | 11000 nM | 2300 nM | 3700 nM | 13000 nM | > 50000 nM | > 200 µM | 6000 nM | > 200 µM | 7200 nM | 1300 nM | > 200 µM | > 200 µM | > 200 µM | > 200 µM | 1100 nM | > 50000 nM | > 200 µM | MIC (Mycobacterium): 2.5 µM (≈ 0.696 µg/mL); MIC [1]: 5.3 µM (≈ 1.47 µg/mL); MIC [2]: 4.5 µM (≈ 1.25 µg/mL); MIC [3]: > 5 µM; MIC (Candida parapsilosis [4]): > 200 µM; MIC [5]: > 5 µM; MIC (Streptococcus): 0.1 µM (≈ 0.0278 µg/mL)
CC[C@]1(O)C[C@H]2CN(CCc3c([nH]c4ccccc34)[C@@](C(=O)OC)(c3cc4c(cc3OC)N(C=O)[C@H]3[C@@](O)(C(=O)OC)[C@H](OC(C)=O)[C@]5(CC)C=CCN6CC[C@]43[C@@H]65)C2)C1 [VINCRISTINE] |  |  |  |  |  |  |  |  |  |  |  |  |  |  |  |  |  |  |  |  | IC50 (KB [6]): 350 nM; IC50 (KB [7]): 1 nM; IC50 (KB [8]): 5 nM; IC50 (KB [9]): 35 nM; IC50 (KB [10]): 50 nM
O=Nc1c2ccccc2n2nnc3ccccc3c12 | 0.8 µM (≈ 0.199 µg/mL) | 7400 nM | 12000 nM | 10000 nM | 3300 nM | 4400 nM | 12000 nM | 45000 nM | 9.4 µM (≈ 2.33 µg/mL) | 4200 nM | 25 µM (≈ 6.21 µg/mL) | 7000 nM | 2300 nM | 25 µM (≈ 6.21 µg/mL) | 19 µM (≈ 4.72 µg/mL) | 3.1 µM (≈ 0.77 µg/mL) | 19 µM (≈ 4.72 µg/mL) | 1400 nM | 50000 nM | 19 µM (≈ 4.72 µg/mL) | MIC (Candida parapsilosis [11]): 19 µM (≈ 4.72 µg/mL); MIC (Mycobacterium): 1.2 µM (≈ 0.298 µg/mL); MIC [1]: 4.6 µM (≈ 1.14 µg/mL); MIC [2]: 7.4 µM (≈ 1.84 µg/mL); MIC [3]: 2.5 µM (≈ 0.621 µg/mL); MIC [5]: > 5 µM; MIC (Streptococcus): 0.8 µM (≈ 0.199 µg/mL)
O=Nc1c2cc([N+](=O)[O-])ccc2n2nnc3ccccc3c12 | 0.09 µM (≈ 0.0264 µg/mL) | 11000 nM | > 50000 nM | 16000 nM | 12000 nM | 12000 nM | 9200 nM | 42000 nM | 66 µM (≈ 19.4 µg/mL) | 29000 nM | > 200 µM | 8200 nM | 6600 nM | > 200 µM | 66 µM (≈ 19.4 µg/mL) | 7.4 µM (≈ 2.17 µg/mL) | 22 µM (≈ 6.45 µg/mL) | 1200 nM | 18000 nM | > 200 µM | MIC (Candida parapsilosis [4]): 66 µM (≈ 19.4 µg/mL); MIC [5]: > 5 µM; MIC (Streptococcus): 0.09 µM (≈ 0.0264 µg/mL)
COc1cccc2c1C(=O)c1c(O)c3c(c(O)c1C2=O)C[C@@](O)(C(=O)CO)C[C@@H]3O[C@H]1C[C@H](N)[C@H](O)[C@H](C)O1 [DOXORUBICIN] |  | 10 nM | 400 nM |  | 10 nM | 20 nM | 230 nM | 400 nM | > 2.5 µM | 20 nM |  |  | 30 nM |  | > 2.5 µM | > 2.5 µM | > 2.5 µM | 20 nM | 50 nM | > 2.5 µM | CC50 (Homo sapiens [12]): 90 nM; CC50 (Homo sapiens [13]): 40 nM; MIC (Candida parapsilosis [4]): > 2.5 µM; CC50 (Lymphoblastoid cell): 60 nM
Cc1ccc2nnn3c4ccccc4c(N=O)c3c2c1 | 0.4 µM (≈ 0.105 µg/mL) | 700 nM | 8700 nM | 9500 nM | 2800 nM | 800 nM | 1700 nM | 6500 nM | > 200 µM | 1900 nM | > 200 µM | 500 nM | 500 nM | > 200 µM | > 200 µM | > 200 µM | > 200 µM | 1300 nM | 3100 nM | > 200 µM | MIC (Mycobacterium): 5 µM (≈ 1.31 µg/mL); CC50 (Homo sapiens [12]): 600 nM; MIC [1]: 9.3 µM (≈ 2.44 µg/mL); MIC [2]: 9.2 µM (≈ 2.41 µg/mL); MIC [3]: > 5 µM; CC50 (Homo sapiens [13]): 500 nM; MIC (Candida parapsilosis [4]): > 200 µM; MIC [5]: > 5 µM; MIC (Streptococcus): 0.8 µM (≈ 0.21 µg/mL); CC50 (Lymphoblastoid cell): 900 nM
